Published values from different studies.
Each line is one published result; the experiments were not run side by side.
Target: Serine/threonine-protein kinase 26 (STK26, Homo sapiens, UniProt Q9P289)

| Compound | assay | setting | quantity | result |
| --- | --- | --- | --- | --- |
| COc1cc(Nc2cnc(C#N)c(O[C@H](C)CN(C)C)n2)ncc1-c1cnn(C)c1 | enzyme activity, inhibitor, radiometric | 1 µM | remaining activity | 83% |
| Cn1c(=O)n(-c2ccc(C(C)(C)C#N)cc2)c2c3cc(-c4cnc5ccccc5c4)ccc3ncc21 | enzyme activity, inhibitor | 10 µM | remaining activity | 100% |
| FC(F)(F)Oc1cccc(-c2cnc3ccc(-c4ccncc4)nn23)c1 | enzyme activity, inhibitor, radiometric | 5 µM | activity vs control | 87% |
| C[C@H](NC(=O)c1cnc2n1[C@](C)(Cc1ccc(C#N)cc1)C(=O)N2c1cc(Cl)c(F)c(Cl)c1)C(=O)NC1(c2ccccn2)CC1 | cell-free assay, competition with immobilised ligand | 1 µM | remaining binding | 98% |
| Nc1ncnc2occ(-c3ccc(NC(=O)Nc4cc(C(F)(F)F)ccc4F)cc3)c12 | cell-free assay, inhibitor | 20 µM | remaining signal | 2.6% |
| Cc1ccc(NC(=O)c2ccc(C)c(C(F)(F)F)c2)cc1C#Cc1nn(C2CCC(O)CC2)c2ncnc(N)c12 (centres unmarked) | cell-free assay | 10 µM | remaining signal | 73% |
| Cc1c(C(=O)O)cc(-c2ccc(C3CCNCC3)cc2)c2ccc(-c3ccc(C(F)(F)F)cc3)cc12 | binding, competition with immobilised ligand | 1 µM | remaining binding | 100% |
| Oc1ccc(-c2nc(-c3ccncc3)c(-c3ccc(F)cc3)[nH]2)cc1 | cell-free assay | 0.5 µM | remaining signal | 101% |
| CN1CCC2(CC1)NC(=O)c1c(c3ccc(Cl)c(Cl)c3n1C)C2C#N (racemic) | thermal stability, DSF | 10 µM | ΔTm | 1.7 °C |
| COc1ccnn2ncc(-c3ccnc(N(C)C)n3)c12 | cell-free assay | 1 µM | remaining signal | 86% |
| CC(C)(C)c1nc2c(s1)c1nc(N)ncc1c1ccc(NS(=O)(=O)c3c(F)cccc3F)c(F)c12 | enzyme activity, inhibitor, radiometric | 1 µM | remaining activity | 98% |
| O=C(NCCCNc1nc(Nc2cccc(NC(=O)N3CCCC3)c2)ncc1I)c1cccs1 | enzyme activity, inhibitor | 1 µM | inhibition | -93% |
| CS(=O)(=O)c1cc(C2(NC(=O)c3cncc4c3cnn4-c3ccc(F)cc3)CC2)ccn1 | cell-free assay, competition with immobilised ligand | 1 µM | remaining binding | 97% |
| Cc1cnc(NC2CCOCC2)nc1-n1cnc(C(=O)NC(CN)c2cc(F)cc(Cl)c2)c1 (centres unmarked) | enzyme activity, inhibitor, radiometric | 1 µM | remaining activity | 109% |
| COc1cc(-c2cc(-c3ccc(N4CCNCC4)cc3)cnc2C)cc(OC)c1OC | enzyme activity, inhibitor | 1 µM | inhibition | 12% |
| CC1CCCN1c1nccc(-c2cnn3ncccc23)n1 (centres unmarked) | cell-free assay | 1 µM | remaining signal | 100% |
| N#CCCc1ccc2c(c1)-c1[nH]c3ccc([N+](=O)[O-])cc3c1CC(=O)N2 | cell-free assay | 0.5 µM | remaining signal | 65.1% |
| Cn1cc(Cl)c2c(Oc3c(F)cc(Nc4cc(Cl)nc(N)n4)cc3F)ccnc21 | cell-free assay, competition with immobilised ligand | 0.1 µM | remaining binding | 92% |
| CC/C(=N\NC(=O)NCc1cccc(O)c1)c1ccc(O)c(C)c1O | enzyme activity, inhibitor | 0.1 µM | inhibition | 1.3% |
| O=C(NS(=O)(=O)c1ccc(NCC2CCOCC2)c([N+](=O)[O-])c1)c1ccc(N2CCN(Cc3ccc(C(F)(F)F)cc3-c3ccc(Cl)cc3)CC2)cc1Oc1cnc2[nH]ccc2c1 | cell-free assay, competition with immobilised ligand | 1 µM | remaining binding | 72% |
| Cn1c2c(c3ccc(Cl)c(Cl)c31)C(C#N)C1(CCNCC1)NC2=O (racemic) | thermal stability, DSF | 10 µM | ΔTm | -0.5 °C |
| CC1=C(C#N)C(c2ccc3c(c2)c(NC(=O)c2ccccc2C)nn3C)C(C#N)=C(C)N1 | cell-free assay, competition with immobilised ligand | 1 µM | remaining binding | 100% |
| CN(C)c1nccc(-c2cnc3ncccn23)n1 | cell-free assay | 1 µM | remaining signal | 68% |
